# In the library only some 4.6% were active in any assay of this set; here they are far more common.
# WT yeast gro inh – growth inhibition of WT strain, primary screen, mitochondrial fusion inhibitor project, WT and mutant strains, chemical genetic. mitochondrial fusion phenotypic screen. inhibition, % at 10 µM. hit rate 2.1% among 190,000; in the data active means inhibition above about 58%; tested in S. cerevisiae
# Hck Nef HTS – inhibitors of Nef-activated human Hck kinase, primary screen, biochemical, Z-Lyte FRET, 384-well, Hck-YEEI; Tyrosine-protein kinase HCK (Homo sapiens), P08631; Recombinant Hck-YEEI plus Nef, Z-Lyte FRET kinase assay; inhibition, % at 20 µM; hit rate 0.68% among 220,000; AID 463187, 2010;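 active means Hck-Nef kinase inhibition above about 50%, limit read from the data; inactive means inhibition below that limit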;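 further: 0% = DMSO with Hck plus Nef and 100% = Hck alone without Nef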
# Arbovirus anti – antivirals against arbovirus infection, primary screen, cell-based, full library, 10K replicate subset; arbovirus infection cell-based antiviral screen; inhibition, % at 10 µM; hit rate 0.37% among 200,000; AID 1251, 2008; in the data active means inhibition above about 30%
# RAM inhibit – inhibitors of the yeast RAM network, primary screen, dse1pr::URA3 reporter, 5-FOA selection. S. cerevisiae dse1pr::URA3 reporter, 5-FOA growth OD615, 2 d; analog-sensitive cbk1-as2 kinase mutant strain. inhibition, % at 50 µM. hit rate 1.8% among 190,000. AID 868, 2007;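 active means inhibition above a set limit, 3 SD over mean compound inhibition, cut at about 8.4% in these data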;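 further: 0% = DMSO-only wells with no growth and 100% = 10 µM 1-NA-PP1 full growth; inhibition rescues growth on 5-FOA so higher OD means more RAM inhibition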
# Calb biofilm kill – clotrimazole potentiators killing C. albicans biofilm, primary screen, 4-compound mixtures; inhibition, % at 7.6 µM; C. albicans biofilm persisters + clotrimazole, fluorescence viability; primary screen in compound mixtures of four per well; hit rate 0.02% among 120,000;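 active means inhibition above 30.3% in the primary screen of four-compound pools, then above 30% when the compound was retested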;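 further: compounds exposed to preformed 24 h biofilms for 48 h; 0% = untreated biofilm control and 100% = clotrimazole plus chlorhexidine kill blank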
#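 Test system: C. albicans biofilms. Buffer or medium: RPMI/MOPS medium, pH 7.0. Timing: 48 h compound exposure at 37 °C. Technique: Alamar Blue fluorescence. Evaluation: percent inhibition of biofilm viability.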
# p47phox inh – p47phox/p22phox peptide binding inhibitors, primary screen, biochemical, uHTS, NADPH oxidase regulatory subunit; Neutrophil cytosol factor 1 (Homo sapiens), P14598; fluorescence polarization, 2 h; inhibition, % at 24.7 µM; hit rate 0.53% among 220,000; AID 1274, 2008;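 active means inhibition above about 30%, limit read from the data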;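 further: 0% = p47phox with labelled peptide and 100% = labelled peptide alone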
# Target sequence (P14598 whole entry, looked up): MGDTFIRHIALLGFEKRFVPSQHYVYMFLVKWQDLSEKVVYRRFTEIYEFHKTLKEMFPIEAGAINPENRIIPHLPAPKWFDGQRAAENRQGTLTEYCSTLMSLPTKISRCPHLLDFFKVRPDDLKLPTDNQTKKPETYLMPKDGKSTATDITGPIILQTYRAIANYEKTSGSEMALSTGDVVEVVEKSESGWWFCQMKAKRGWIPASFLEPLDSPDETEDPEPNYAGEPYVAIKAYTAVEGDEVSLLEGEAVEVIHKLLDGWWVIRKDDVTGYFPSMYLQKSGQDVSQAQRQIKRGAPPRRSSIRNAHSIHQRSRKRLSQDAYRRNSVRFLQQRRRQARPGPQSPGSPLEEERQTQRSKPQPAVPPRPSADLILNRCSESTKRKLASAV
# Hck Nef conf – retest of Hck:Nef kinase inhibitor hits, confirmation, biochemical, Z-Lyte FRET, 384-well, p-Tyr peptide counterscreen; shares compounds with Hck Nef HTS; Recombinant Hck-YEEI:Nef, Z-Lyte FRET kinase assay; calls only at 10 µM; hit rate 28% among 1,300; AID 463188, 2010;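 active means average inhibition of at least 50%, with Z-scores no higher than 3 in both the phospho-tyrosine peptide and fluorescence counterscreens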
# The depositor's hits bear a star; i = inactive; · = no result shown; + = active, no number.
SMILES,WT yeast gro inh,Hck Nef HTS,Arbovirus anti,RAM inhibit,Calb biofilm kill,p47phox inh,Hck Nef conf
CC(Oc1ccc(-n2cnnn2)cc1)C(=O)O (centres undefined),2,75*,5,5,11,1,i
Cn1cc(C=O)c2ccccc21,28,5,2,0,3,2,·
COc1ccc(N=c2oc3cc(O)ccc3cc2C(=O)Nc2ccccn2)cc1OC,2,84*,6,6,13,-14,i
O=C1c2cccc3cccc(c23)C(=O)N1c1nccs1,19,2,15,1,·,6,·
CC(=O)OCC1=C(C(=O)O)N2C(=O)C(NC(=O)CCn3nc(C)c(Cl)c3C)C2SC1 (centres undefined),8,10,14,2,21,-1,·
Cc1c(Br)c(=O)oc2c(Br)c(O)ccc12,-14,71*,4,1,10,-4,i
COc1ccc2nc(NC(=O)C3CCCN3S(=O)(=O)c3ccc(C)cc3)sc2c1 (centres undefined),10,3,10,2,·,2,·
O=C(Nc1ccc(N2CCOCC2)cc1)Nc1ccc(Cl)c(Cl)c1,22,1,-8,4,·,-22,·
CCc1c(C)sc(NC(=O)c2noc(C)c2[N+](=O)[O-])c1C#N,-15,4,15,3,17,0,·
COC(=O)c1ccc(/C=C/C(=O)c2ccc(OC)cc2)cc1,-11,2,11,2,·,-14,·
CCCCCCC1NC(C(=O)O)CS1 (centres undefined),10,0,2,1,·,3,·
Oc1[nH]c2ccccc2c1N=Nc1ncnc2c1oc1ccccc12,·,56*,·,·,11,-16,i
Clc1ccc(C2=Nn3c(nnc3-c3cc(-c4ccccc4)n[nH]3)SC2)cc1,97*,1,-3,9.1*,·,6,·
COc1c(OC(C)=O)ccc(/C=C/c2ccc3cccc(OC)c3n2)c1[N+](=O)[O-],43,4,3,0,-8,-3,·
O=C(NCCc1ccccc1)Nc1ccc2c(c1)OCO2,2,-2,-7,-1,-2,1,·
COc1ccc(S(=O)(=O)N(CC(=O)NCc2cccnc2)C2CCCCC2)cc1OC,·,5,·,·,30,2,·
COCCCNC(=O)/C=C1\Sc2ccccc2N(Cc2ccccc2F)C1=O,6,6,0,3,8,3,·
CC(C)OP(=O)(OC(C)C)C1(O)C(=O)Nc2ccccc21 (centres undefined),-13,2,4,1,·,-8,·
COc1cccc(CNC(=O)CCC2CCCN(C(=O)c3csc(C(C)C)n3)C2)c1 (centres undefined),-9,-1,0,0,14,-2,·
CC(C)CC(c1nnnn1C1CCCC1)N1CCC(C(N)=O)CC1 (centres undefined),5,12,20,2,12,-1,·
CC[C@H](C)NC(=O)CCCCCn1c(=S)[nH]c2c([nH]c3ccc(OC)cc32)c1=O,16,52*,-5,3,11,13,i
O=C(Nc1ccc(N2CCCC2)cc1)C(c1ccccc1)c1ccccc1,17,59*,5,3,·,-2,i
NS(=O)(=O)c1ccc(N/N=C/c2ccc(O)c(O)c2O)c([N+](=O)[O-])c1,·,51*,·,·,12,14,·
CCOC(=O)NNc1ccc(C(F)(F)F)cn1,·,9,·,·,12,-7,·
O=C(Nc1nn[nH]n1)c1cc(-c2ccc(Cl)c(Cl)c2Cl)nc2ccccc12,-9,119*,4,3,18,-1,i
SMILES,WT yeast gro inh,Hck Nef HTS,Arbovirus anti,RAM inhibit,Calb biofilm kill,p47phox inh,Hck Nef conf
Cc1cccc(NC(=O)Cn2c(O)c(N=NC(=O)c3ccccc3O)c3ccccc32)c1,-9,51*,-2,0,8,33*,+
COc1cc2ncnc(NCc3ccc(C)o3)c2cc1OC,-3,78*,0,0,5,2,i
Cc1cccc(NC(=S)N2CCN(c3ccc(F)cc3)CC2)c1,16,16,15,5,7,1,·
COc1ccc(C2=NN(C(C#N)c3ccc(OC)c(OC)c3)C(c3ccccc3)C2)cc1 (centres undefined),11,-21,-4,8.5*,·,-22,·
Cc1ccc(-c2nc3cccnc3o2)cc1NC(=O)COc1ccc(Cl)cc1C,8,62*,-13,1,·,57*,i
O=S(Cc1cc(Sc2ccccc2)nc(-c2ccccc2)n1)c1ccccc1 (centres undefined),59*,1,-11,8,·,-2,·
Cc1nc(C)c(CC(=O)N2CCc3c([nH]c4ccccc34)C2c2ccccn2)s1 (centres undefined),-12,+,-1,2,7,-4,i
COc1cccc(NC(=S)NC2CC3CCCC(C2)N3CC(C)C)c1 (centres undefined),17,6,3,1,4,-9,·
O=C(CCc1ccccc1)Nc1ncc2c(n1)CCCC2=O,60*,0,5,1,·,-3,·
N#C/C(=C(/O)COC(=O)Cc1c[nH]c2ccccc12)c1nc2ccccc2[nH]1,-15,60*,-17,1,·,-23,+
C#CCn1c(=NC(=O)c2sc3ccccc3c2Cl)sc2cc(S(N)(=O)=O)ccc21,1,62*,-22,4,22,-46,+
COc1ccc(-c2cc(C(F)(F)F)n3nc(N)nc3n2)cc1,-5,38,5,3,·,-9,·
COc1cc(OC)cc(-c2nnc(SCc3c(F)cccc3Cl)o2)c1,38,3,-2,8.9*,·,-10,·
Brc1ccc(C2C3=C(Nc4ncnn42)c2ccccc2OC3c2ccncc2)cc1 (centres undefined),10,73*,-16,2,·,-13,+
Clc1ccc(Sc2oc(/C=N/n3cnnc3)cc2Br)cc1,19,2,5,3,·,-14,·
CCN1CCCc2cc(CN(CCN3CCOCC3)C(=S)Nc3ccccc3C)ccc21,2,57*,-5,0,12,-14,i
CN(C(=O)c1sc2nc(N3CCOCC3)c3c(c2c1N)CCCC3)c1ccccc1,29,53*,7,3,21,1,i
COc1ccccc1CNC(=S)NCCc1ccccc1,69*,3,19,1,15,-8,·
CC(=O)C1=C(O)CCCC1=NCc1nc2ccccc2[nH]1,-1,20,5,1,14,4,·
COc1cccc(-c2nc(C(N)=O)c3[nH]c(=O)n(-c4ccccc4)c3n2)c1OC,3,-1,7,4,·,-9,·
COCC(O)CSc1nc(C)[nH]c1[N+](=O)[O-] (centres undefined),-7,-4,5,1,·,-7,·
CCOC(=O)Cc1csc(NC(=O)COc2ccc(C)c(C)c2)n1,7,53*,12,0,2,-13,i
CSc1ccccc1C(=O)Nc1ccccc1C(=O)N1CCCC1,-7,-4,4,1,12,-9,·
